Assay results as given in ChEMBL document CHEMBL4041527, “Disulfide Bond-Containing Ajoene Analogues As Novel Quorum Sensing Inhibitors of Pseudomonas aeruginosa” (J Med Chem, 2017).
Activity calls are given as the source filed them. No cut-off for these calls is given here.

Tested on: not listed separately
Assay: (§1) Inhibition of quorum sensing LasI synthase in Pseudomonas aeruginosa PAO1 harboring reporter plasmid lasB-gfp assessed as reduction in lasB expression measured every 15 mins for 12 hrs by GFP-fluorescence assay
Settings: not given

| SMILES | IC50 |
| --- | --- |
| C=CCSSc1nc2ccc(C)cc2s1 | 1.12 µM |
| Cc1ccc2nc(SSc3nc4ccc(C)cc4s3)sc2c1 | 16.9 µM |
| CCOc1ccc2nc(SSc3nc4ccc(OCC)cc4s3)sc2c1 | 45.4 µM |
| C=CCSSc1nc2ccc(Cl)cc2o1 | 4.08 µM |
| C=CCSSc1nc2cc(OC)ccc2o1 | 3.45 µM |
| Clc1ccc(SSc2nc3ccccc3s2)cc1 | 0.56 µM |
| COc1ccc(SSc2nc3ccccc3s2)cc1 | 1.66 µM |
| CCCSSc1nc2ccccc2s1 | 2.2 µM |
| c1ccc2sc(SSc3nc4ccccc4s3)nc2c1 [BENZOTHIAZYL DISULFIDE] | 14.5 µM |
| CCOc1ccc2nc(SSc3ccc(Cl)cc3)sc2c1 | 0.72 µM |
| c1ccc(SSc2nc3ccccc3s2)cc1 | 1.34 µM |
| FC(F)(F)c1ccc2nc(SSc3ccc(Cl)cc3)sc2c1 | 0.58 µM |
| C=CCSSCc1ccccc1 | 20.9 µM |
| O=C(NS(=O)(=O)c1ccccc1)c1ccccc1 | 36.2 µM |
| C=CCSSc1nc2ccc(C(F)(F)F)cc2s1 | 1.35 µM |
| C=CCSS/C=C/C[S+]([O-])CC=C (configuration not stated) [AJOENE] | 15 µM |
| C=CCSSc1nc2ccccc2s1 | 0.98 µM |
| Cc1ccc2nc(SSc3ccc(Cl)cc3)sc2c1 | 0.68 µM |
| C[S+]([O-])CCCN=C=S (configuration not stated) | 31 µM |
| C=CCSSc1nc2ccc(Cl)cc2s1 | 0.78 µM |
| CCOC(=S)SCC#N | 2.14 µM |
| FC(F)(F)c1ccc2nc(SSc3nc4ccc(C(F)(F)F)cc4s3)sc2c1 | 12.1 µM |
| Clc1ccc(SSc2nc3ccc(Cl)cc3s2)cc1 | 3.25 µM |
| c1ccc2sc(SSC3CCCCC3)nc2c1 | 6 µM |
| C=CCSSc1nc2ccc(OCC)cc2s1 | 3.58 µM |
| C=CCSSc1nnc(N)s1 | 2.28 µM |

Tested on: Pseudomonas aeruginosa PAO1
Assay: as §1
Settings: not given

| SMILES | inhibition |
| --- | --- |
| Clc1ccc(Sc2nc3ccccc3s2)cc1 | inactive |
| C=CCCSc1nc2ccccc2s1 | inactive |
| O=C(NS(=O)(=O)c1ccccc1)c1ccccc1 | Dose-dependent effect |
| C=CCSc1nc2ccccc2s1 | inactive |
| C=CCSSc1nc2ccccc2s1 | Dose-dependent effect |
| CCCSc1nc2ccccc2s1 | inactive |
| CCOC(=S)SCC#N | Dose-dependent effect |
| C=CCSSc1nnc(N)s1 | Dose-dependent effect |

Biological target: T1, HTH-type quorum-sensing regulator RhlR (Pseudomonas aeruginosa (strain ATCC 15692 / PAO1 / 1C / PRS 101 / LMG12228), UniProt P54292)
T1 sequence (P54292 whole entry): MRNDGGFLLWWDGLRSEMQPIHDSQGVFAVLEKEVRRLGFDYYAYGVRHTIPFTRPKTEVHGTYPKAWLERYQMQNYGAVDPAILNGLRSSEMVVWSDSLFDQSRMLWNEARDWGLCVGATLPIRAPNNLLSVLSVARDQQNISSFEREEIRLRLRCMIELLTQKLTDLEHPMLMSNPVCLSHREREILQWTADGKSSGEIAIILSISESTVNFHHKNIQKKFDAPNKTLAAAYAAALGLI
Assay: Inhibition of quorum sensing regulator protein RhlR in Pseudomonas aeruginosa PAO1 harboring reporter plasmid rhlA-gfp assessed as reduction in rhlA expression measured every 15 mins for 12 hrs by GFP-fluorescence assay
Settings: not given

| SMILES | IC50 |
| --- | --- |
| C=CCSS/C=C/C[S+]([O-])CC=C (configuration not stated) [AJOENE] | 50 µM |
| C=CCSSc1nc2ccccc2s1 | 2.03 µM |

Tested on: not listed separately
Assay: Inhibition of quorum sensing regulator protein pqsR in Pseudomonas aeruginosa PAO1 harboring reporter plasmid pqsA-gfp assessed as reduction in pqsA expression measured every 15 mins for 12 hrs by GFP-fluorescence assay
Settings: not given

| SMILES | IC50 |
| --- | --- |
| C=CCSSc1nc2ccccc2s1 | 0.33 µM |

Tested on: Pseudomonas aeruginosa PAO1
Assay: Inhibition of quorum sensing LasI synthase in Pseudomonas aeruginosa PAO1 harboring reporter plasmid lasB-gfp assessed as reduction in lasB expression at 10 uM measured every 15 mins for 12 hrs by GFP-fluorescence assay
Settings: not given

| SMILES | inhibition |
| --- | --- |
| C=CCSSc1nnnn1-c1ccccc1 | inactive |
| C=CCSSc1ccccc1C(=O)OC | inactive |

Tested on: Pseudomonas aeruginosa
Assay: Growth inhibition of Pseudomonas aeruginosa PAO1 harboring reporter plasmid lasB-gfp
Settings: not given

| SMILES | growth inhibition (GI) |
| --- | --- |
| C=CCSSc1nc2ccc(C)cc2s1 | Non-Toxic |
| Cc1ccc2nc(SSc3nc4ccc(C)cc4s3)sc2c1 | Non-Toxic |
| CCOc1ccc2nc(SSc3nc4ccc(OCC)cc4s3)sc2c1 | Non-Toxic |
| C=CCSSc1nc2ccc(Cl)cc2o1 | Non-Toxic |
| Clc1ccc(Sc2nc3ccccc3s2)cc1 | Non-Toxic |
| C=CCSSc1nc2cc(OC)ccc2o1 | Non-Toxic |
| Clc1ccc(SSc2nc3ccccc3s2)cc1 | Non-Toxic |
| COc1ccc(SSc2nc3ccccc3s2)cc1 | Non-Toxic |
| CCCSSc1nc2ccccc2s1 | Non-Toxic |
| c1ccc2sc(SSc3nc4ccccc4s3)nc2c1 [BENZOTHIAZYL DISULFIDE] | Non-Toxic |
| CCOc1ccc2nc(SSc3ccc(Cl)cc3)sc2c1 | Non-Toxic |
| c1ccc(SSc2nc3ccccc3s2)cc1 | Non-Toxic |
| C=CCCSc1nc2ccccc2s1 | Non-Toxic |
| C=CCSSc1nnnn1-c1ccccc1 | Non-Toxic |
| FC(F)(F)c1ccc2nc(SSc3ccc(Cl)cc3)sc2c1 | Non-Toxic |
| C=CCSSCc1ccccc1 | Non-Toxic |
| C=CCSSc1nc2ccc(C(F)(F)F)cc2s1 | Non-Toxic |
| C=CCSS/C=C/C[S+]([O-])CC=C (configuration not stated) [AJOENE] | Non-Toxic |
| C=CCSc1nc2ccccc2s1 | Non-Toxic |
| C=CCSSc1nc2ccccc2s1 | Non-Toxic |
| Cc1ccc2nc(SSc3ccc(Cl)cc3)sc2c1 | Non-Toxic |
| C[S+]([O-])CCCN=C=S (configuration not stated) | Non-Toxic |
| CCCSc1nc2ccccc2s1 | Non-Toxic |
| C=CCSSc1nc2ccc(Cl)cc2s1 | Non-Toxic |
| FC(F)(F)c1ccc2nc(SSc3nc4ccc(C(F)(F)F)cc4s3)sc2c1 | Non-Toxic |
| Clc1ccc(SSc2nc3ccc(Cl)cc3s2)cc1 | Non-Toxic |
| c1ccc2sc(SSC3CCCCC3)nc2c1 | Non-Toxic |
| C=CCSSc1nc2ccc(OCC)cc2s1 | Non-Toxic |
| C=CCSSc1ccccc1C(=O)OC | Non-Toxic |
| C=CCSSc1nnc(N)s1 | Non-Toxic |

Tested on: Pseudomonas aeruginosa PAO1
Assay: Inhibition of quorum sensing LasI synthase in wild-type Pseudomonas aeruginosa PAO1 assessed as reduction in elastase production at 10 uM incubated for 24 hrs measured every 10 mins for 3 hrs by BODIPY fluorophore-labelled DQ elastin conjugate based fluorescence assay
Settings: not given
In short: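 PAO1 wild type, with ∆lasI∆rhlI as negative control, diluted to OD600 0.01 in 5 mL ABTGC with 10 µM compound. Grown 24 h at 37 °C, 200 rpm. Cleared supernatant assayed with BODIPY FL-labelled DQ elastin; fluorescence (ex 490/em 520 nm) read every 10 min for 3 h. Student's t test, mean ± SD.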

| SMILES | inhibition |
| --- | --- |
| Clc1ccc(SSc2nc3ccccc3s2)cc1 | Active |
| C=CCSSc1nc2ccccc2s1 | Active |

Biological target: T2, HTH-type quorum-sensing regulator RhlR (Pseudomonas aeruginosa (strain ATCC 15692 / PAO1 / 1C / PRS 101 / LMG12228)) (UniProt P54292)
T2 sequence (whole entry): T1 sequence (P54292 whole entry)
Assay: Inhibition of quorum sensing regulator protein RhlR in wild-type Pseudomonas aeruginosa PAO1 assessed as reduction in pyocyanin level at 10 uM after 48 hrs
Settings: not given
In short: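 PAO1 wild type, with ∆lasI∆rhlI as negative control, standardized to OD600 0.1 and diluted 100-fold into 25 mL King's medium with 10 µM compound. Grown 48 h at 37 °C, 200 rpm; final OD600 read. Pyocyanin extracted from supernatant with chloroform then 0.2 M HCl; absorbance read on the aqueous layer. Student's t test.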

| SMILES | inhibition |
| --- | --- |
| Clc1ccc(SSc2nc3ccccc3s2)cc1 | Active |
| C=CCSSc1nc2ccccc2s1 | Active |

Biological target: T2, HTH-type quorum-sensing regulator RhlR (Pseudomonas aeruginosa (strain ATCC 15692 / PAO1 / 1C / PRS 101 / LMG12228))
Assay: Inhibition of quorum sensing regulator protein RhlR in wild-type Pseudomonas aeruginosa PAO1 assessed as reduction in rhamnolipid level at 10 uM after 24 hrs relative to control
Settings: not given
In short: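 PAO1 subculture diluted 100-fold into ABTGC (OD600 0.1) with 10 µM compound, ∆lasI∆rhlI as negative control. Grown 24 h at 37 °C, 200 rpm; final OD600 read. Supernatant extracted twice with diethyl ether and rhamnolipid quantified by a modified orcinol method. Student's t test, mean ± SD.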

| SMILES | inhibition |
| --- | --- |
| Clc1ccc(SSc2nc3ccccc3s2)cc1 | 50% |
| C=CCSSc1nc2ccccc2s1 | 50% |

Tested on: Pseudomonas aeruginosa PAO1
Assay: Inhibition of quorum sensing LasI synthase in Pseudomonas aeruginosa PAO1 harboring reporter plasmid lasB-gfp at 10 uM in presence of bovine serum albumin measured after 18 hrs by GFP-fluorescence assay
Settings: not given
In short: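 BSA dissolved in ABTGC at 100 mg/mL, then 2-fold serially diluted across rows; compound final 10 µM. PAO1-lasB-gfp, grown overnight in LB, added at OD600 0.02 in ABTGC. GFP/OD read after 18 h at 37 °C.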

| SMILES | inhibition |
| --- | --- |
| Clc1ccc(SSc2nc3ccccc3s2)cc1 | Active |
| C=CCSSc1nc2ccccc2s1 | Active |

Tested on: RAW264.7
Assay: Cytotoxicity against mouse RAW264.7 cells at 100 uM measured after 16 hrs by Alamar blue assay
Format: cell-based
Settings: raw264.7, 16 h
In short: (§2)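 RAW264.7 macrophages in DMEM with 10% FBS, 1 × 10^5 per well, grown 16 h. Cells were washed with PBS and exposed to compound at 0, 0.01, 0.1, 1, 10 or 100 µM for 16 h at 37 °C, 5% CO2. Alamar Blue added, 3 h incubation, OD595 read. Triplicates, mean±s.d., compared with DMSO.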

| SMILES | Activity |
| --- | --- |
| Clc1ccc(SSc2nc3ccccc3s2)cc1 | Toxic |
| C=CCSSc1nc2ccccc2s1 | Toxic |

Tested on: RAW264.7
Assay: Cytotoxicity against mouse RAW264.7 cells at 0.01 to 10 uM measured after 16 hrs by Alamar blue assay
Format: cell-based
Settings: raw264.7, 16 h
In short: as §2

| SMILES | Activity |
| --- | --- |
| Clc1ccc(SSc2nc3ccccc3s2)cc1 | Non-Toxic |
| C=CCSSc1nc2ccccc2s1 | Non-Toxic |

Tested on: Pseudomonas aeruginosa
Assay: Antibacterial activity against Pseudomonas aeruginosa in bacterial coated silicone implanted BALB/c mouse assessed as reduction in biofilm formation at 10 uM measured at 24 hrs post infection
Format: functional
Settings: not given
In short: (§3)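 Female BALB/c mice, 8 weeks old. A 4 mm silicone tube was incubated 18 h at 37 °C in 0.9% NaCl with P. aeruginosa (OD600 0.1), then inserted into the peritoneal cavity under ketamine/xylazine. At 2 h post-infection, 200 µL of 10 µM compound (EtOH stock diluted in 20% hydroxypropyl-β-cyclodextrin/saline) was injected at the implant site; vehicle for controls. At 24 h, CFU/mL counted from sonicated implants and homogenized spleens on LB; Mann-Whitney U test.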

| SMILES | Activity |
| --- | --- |
| Clc1ccc(SSc2nc3ccccc3s2)cc1 | Active |
| C=CCSSc1nc2ccccc2s1 | Active |

Tested on: Pseudomonas aeruginosa
Assay: Antibacterial activity against Pseudomonas aeruginosa infected in BALB/c mouse assessed as reduction in bacterial dissemination in spleen at 10 uM measured at 24 hrs post infection
Format: functional
Settings: not given
In short: as §3

| SMILES | Activity |
| --- | --- |
| Clc1ccc(SSc2nc3ccccc3s2)cc1 | Active |
| C=CCSSc1nc2ccccc2s1 | Active |

Tested on: Pseudomonas aeruginosa
Assay: Effect on GFP fluorescence output signal in Pseudomonas aeruginosa PAO1 at 10 uM measured every 15 mins for 12 hrs
Format: ADME
Settings: not given
In short: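 PAO1-gfp control strain, handled as the lasB-gfp reporter assay. Overnight LB culture diluted in ABTGC to OD600 0.02 and mixed with compound, final 10 µM, DMSO 0.1% final. Incubated at 37 °C; OD600 and GFP fluorescence (ex 485/em 535 nm) read every 15 min for at least 12 h, in triplicate.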

| SMILES | Activity |
| --- | --- |
| Clc1ccc(SSc2nc3ccccc3s2)cc1 | Non-Toxic |
| C=CCSSc1nc2ccccc2s1 | Non-Toxic |
